Bioassay records deposited in PubChem by several laboratories.
Only some compounds are listed: those with a hit (about 3.6% of all), similar ones and a draw of the others.
PolyA inh: blocks polyadenylation in yeast reporter cells | S. cerevisiae SKY197-pL101 polyadenylation reporter, beta-gal luminescence; efflux-impaired pdr1/pdr3 knockout yeast; score 100 = 6 SD above DMSO | activity score, % at 12 µM | actives 0.02% (n = 300,000);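 active = lowest replicate activity score at least 50, where 100 means six control SD above control mean; inconclusive = lowest score under 50 but half or more replicates reach 50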;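 note: yeast exposed to compound for 9 h at 30 °C; higher score means more reporter readthrough which indicates perturbed polyadenylation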
AHR act: activates the human aryl hydrocarbon receptor. AID 2796. activation, % at 5 µM. AHR-responsive luciferase reporter cells, luminescence. P35869. actives 2.5% (n = 320,000); in the data active = activation above about 47%;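 note: 0% = vehicle wells and 100% = reference agonist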
Hsp70 act: transcriptional activators of Hsp70 | activation, % at 10 µM | AID 1203 | HeLa Hsp70 promoter luciferase reporter, luminescence; scaled: vehicle 0, proteasome-inhibitor control 100% | actives 0.04% (n = 200,000);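 active = activation above the mean across all tested compounds plus 3 SD, cutoff set per campaign, cut at about 5.5% in these data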;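 note: 100% = MG132 at 30 µM as the positive control and 0% = DMSO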
STAT3 activator: activators of IL-6 induced STAT3 signaling. U3A cells, IL-6 STAT3-luciferase reporter, luminescence; 100% = signal with IL-6 EC80 alone. activation (% of control), % at 5.6 µM. actives 0.91% (n = 190,000). AID 871;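 active = activation above the screen-wide mean of compound activation plus 3 SD, cut at about 130% in these data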;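 note: 0% = background luminescence of wells with medium and substrate only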
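Material: human STAT1-deficient U3A cells with stable STAT3-luciferase reporter / Probe or stimulus: IL-6 stimulus at 33 ng/mL final / Schedule: 1 h compound pre-exposure, 6 h IL-6 stimulation, 37 °C / Technique: luminescence / Read-out basis: percent of IL-6-only median luminescence / Control set: IL-6-only high control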
HSF1 inh: HSF1 inhibition; NIH3T3-HGL HSE-luciferase, MG132-induced, luminescence 8 h; active compounds read low; activity change, negative = inhibition, % at 7.5 µM (by protocol); actives 0.77% (n = 300,000); AID 2098;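 active = more than half of replicate wells show activity change below -50%, luminescence cut by over half; inconclusive = some wells, but at most half, below -50%; inactive = no replicate well below -50%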;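 note: luciferase reports HSF-1 transcriptional activity via heat shock element; 0% = median of DMSO wells and -100% = zero luminescence signal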
PERK inh: blocks human PERK kinase; CHO PERK-DD fusion, SEAP luminescence translation reporter; inhibition, % at 5.6 µM; actives 0.17% (n = 220,000); AID 1416;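 active = inhibition above the mean inhibition of all tested compounds plus 3 SD, set separately per screening campaign, cut at about 2.9% in these data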;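 note: PERK kinase domain activated by AP20187 dimerizer at 100 nM; 0% = DMSO with dimerizer and 100% = rapamycin at 8.4 µM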
Target sequence (Q9NZJ5 whole entry, looked up, the tested form may be a part): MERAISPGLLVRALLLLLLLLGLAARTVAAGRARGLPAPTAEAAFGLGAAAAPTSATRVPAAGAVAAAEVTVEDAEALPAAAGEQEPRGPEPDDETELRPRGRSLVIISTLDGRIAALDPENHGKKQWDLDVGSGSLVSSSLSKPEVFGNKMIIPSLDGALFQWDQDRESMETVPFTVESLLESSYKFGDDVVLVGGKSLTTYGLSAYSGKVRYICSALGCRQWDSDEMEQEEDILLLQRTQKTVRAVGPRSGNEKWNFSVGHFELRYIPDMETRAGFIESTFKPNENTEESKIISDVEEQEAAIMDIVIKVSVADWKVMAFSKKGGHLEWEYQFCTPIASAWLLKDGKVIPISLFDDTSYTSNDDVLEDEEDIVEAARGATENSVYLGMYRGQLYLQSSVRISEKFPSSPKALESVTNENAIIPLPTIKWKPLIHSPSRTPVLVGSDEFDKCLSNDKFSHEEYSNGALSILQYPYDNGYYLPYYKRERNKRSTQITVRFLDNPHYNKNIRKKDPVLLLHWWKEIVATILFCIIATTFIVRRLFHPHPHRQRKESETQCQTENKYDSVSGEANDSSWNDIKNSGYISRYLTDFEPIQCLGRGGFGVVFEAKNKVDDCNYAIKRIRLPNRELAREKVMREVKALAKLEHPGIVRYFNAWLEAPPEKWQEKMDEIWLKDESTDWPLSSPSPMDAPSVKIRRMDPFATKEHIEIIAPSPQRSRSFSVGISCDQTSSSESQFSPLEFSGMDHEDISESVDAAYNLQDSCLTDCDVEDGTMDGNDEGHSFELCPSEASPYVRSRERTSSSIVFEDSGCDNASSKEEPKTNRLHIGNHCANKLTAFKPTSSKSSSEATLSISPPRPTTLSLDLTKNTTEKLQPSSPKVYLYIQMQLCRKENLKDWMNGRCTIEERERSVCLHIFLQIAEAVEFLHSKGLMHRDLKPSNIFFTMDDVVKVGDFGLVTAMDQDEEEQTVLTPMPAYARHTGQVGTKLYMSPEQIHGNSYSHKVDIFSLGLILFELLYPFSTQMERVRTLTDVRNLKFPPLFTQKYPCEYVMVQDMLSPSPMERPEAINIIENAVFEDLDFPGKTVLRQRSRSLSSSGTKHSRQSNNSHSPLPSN
* marks the source's active call; other numbers are inactive results; ? = inconclusive; . = no result shown.

SMILES	PolyA inh	AHR act	Hsp70 act	STAT3 activator	HSF1 inh	PERK inh
Nc1nc(CSC(=S)N2CCOCC2)nc(Nc2ccccc2)n1	-11.3	18.7	0.2	121.5	3.5	0.2
CN(CC(=O)NCc1ccccc1)S(=O)(=O)c1cnc[nH]1	17.7	-0.9	-0.5	101.7	.	0.2
Cc1cccc(NCc2ccc(O)c3ncccc23)c1C	-0.4	3.4	-0.3	105.9	-63.1*	2.0
COCCCNc1nc2ccccc2nc1NS(=O)(=O)c1cccc(C)c1	-9.5	6.5	.	.	0.3	.
NS(=O)(=O)c1cccc(NC(=O)COC(=O)/C=C/c2nc3ccccc3s2)c1	.	4.5	.	.	.	.
CCc1ccc(S(=O)(=O)c2n[nH]n3c2nc(=O)c2ccccc23)cc1	16.3	0.9	0.2	100.2	0.3	0.3
C/C(=N\Nc1ccc(C)c(Cl)c1)c1cccnc1	6.9	54.1*	.	.	-5.1	.
O=[N+]([O-])c1ccc(N=Cc2sc3ccccc3c2O)cc1	0.3	27.5	-0.3	111.8	-84.1*	0.2
COc1ccc2[nH]c(=O)c(CN(Cc3cccs3)S(=O)(=O)c3c(C)ccc4nsnc34)cc2c1	4.2	1.5	-0.3	72.0	-63.9*	0.2
COc1ccc(NC(=O)c2oc3ccccc3c2C)c(OC)c1	-14.5	57.8*	0.1	110.5	-0.5	0.1
CCOc1cccc(/C=C/c2ccc3cccc(O)c3n2)c1OC	1.4	76.3*	.	.	121.7	.
O=C(N/N=C/c1c[nH]c2ccccc12)c1cc(Br)ccc1O	-8.5	77.2*	.	.	2.7	.
Cc1cc(C(=O)N/N=C/c2c[nH]c3ccccc23)c(C)o1	3.4	56.2*	-0.2	98.7	-0.1	1.1
COc1ccc([C@@H]2C[C@@H](c3ccccc3)Oc3c(C)ccc(C(C)C)c32)cc1	1.7	3.4	.	.	-65.6*	.
CC1CCC(NC(=O)CCC(=O)N2CC(C)Oc3ccccc32)CC1 (stereo unspecified)	8.1	3.7	.	.	0.9	.
C[C@@H](NC(=O)[C@@H]1Cc2ccccc2CN1)C(=O)NCc1ccco1	-1.0	0.5	.	.	-6.2	.
O=C(Nc1nc(-c2cc(F)ccc2F)cs1)c1cccc(N2C(=O)CCC2=O)c1	6.2	2.3	.	.	-0.1	.
Cc1nn(-c2ccccc2)c(Cl)c1/C=N/Nc1nc2ccccc2[nH]1	0.1	23.4	-0.1	83.0	0.3	-0.2
C[C@@H](NC(=O)Cn1ccc(N)nc1=O)c1cccc2ccccc12	.	1.6	.	.	.	.
O=C(N/N=C/c1ccc2ccccc2c1)c1ccc(COc2ccc3c(c2)CCC3)o1	6.1	47.2*	-0.1	98.6	-0.4	-0.1
C=C(C)CN1C(=O)C2(OCCO2)c2cc(Br)ccc21	3.0	-1.7	.	.	-9.5	.
O=C(Cc1c[nH]c2ccccc12)N/N=C/c1ccccc1O	-0.4	31.2	.	.	1.4	-0.2
O=C/C(=C\Nc1ccc(Br)cc1)c1nc2ccccc2o1	-22.7	49.0*	0.2	94.0	1.0	0.3
Cc1ccoc1C(=O)N1CCN(C(=O)c2occc2C)CC1	10.0	-0.5	.	.	4.8	.
COc1ccc(OC)c(-c2cc(C(=O)Nc3cccc(Cl)c3)no2)c1	-9.9	54.8*	-0.1	130.9	0.0	0.8
SMILES	PolyA inh	AHR act	Hsp70 act	STAT3 activator	HSF1 inh	PERK inh
CCOC(=O)Cc1csc(NC(=O)CSc2nccn2C)n1	-5.0	1.5	.	.	4.1	.
Brc1ccc(-c2ccc(/C=N/Nc3nncc(-c4ccccc4)n3)o2)cc1	-4.3	19.4	-0.2	99.1	-0.1	-0.6
CCn1c(SCC(=O)NNC(=O)c2ccc(C)cc2)nnc1C1CC1	10.3	-0.8	.	.	-5.3	.
CC(=O)Nc1ccc(C(=O)COC(=O)CCc2ccccc2)c(F)c1	.	0.1	.	.	.	.
Cn1ncc(Cl)c1C(=O)NCc1ccc2c(c1)OCO2	9.2	49.4*	.	.	5.1	.
O=C1NC(c2ccncc2)C(C(=O)c2cccs2)C(O)(C(F)(F)F)N1 (stereo unspecified)	6.0	-2.3	-0.1	111.1	0.7	3.0*
CCOc1cccc(CN2CCC(CCC(=O)NC3CC3)CC2)c1O	15.6	3.5	.	.	-3.0	.
S=C(N=Nc1ccccc1)NNc1ccccc1	9.4	53.1*	-0.2	131.2	-6.1	0.8
CCOc1ncccc1C(=O)Nc1cccc(-c2nc3cccnc3s2)c1	-8.8	50.1*	.	.	4.6	-0.5
Cc1ccc(O)c(NC(=O)C2=CC(c3cccs3)=NS(=O)(=O)N2C)c1	-12.5	52.0*	.	.	-7.7	.
CCOC(=O)CSc1cc(CS(C)(=O)=O)nc(-c2ccccn2)n1	-3.0	-4.7	-0.2	104.8	-61.2*	0.9
COc1cc(C(=O)N/N=C/c2ccc(OC)c(CN3CCN(c4ccc(F)cc4)CC3)c2)ccc1O	5.5	5.5	-0.1	100.7	-9.3	0.4
CCC(=O)Nc1nnc(-c2cccs2)s1	-12.1	74.2*	0.0	92.2	8.9	0.0
Nc1cccn2c(-c3ccc(Cl)cc3)cnc12	-8.3	70.2*	0.2	114.1	5.2	1.0
CCN1CCN(CCCNc2ncnc3nc[nH]c23)CC1	-11.7	6.2	-0.3	99.7	-86.9*	0.7
Cc1ccc(C(=O)NC(C)CCc2ccccc2)cc1[N+](=O)[O-] (stereo unspecified)	-3.4	0.5	-0.3	103.1	2.2	1.2
COc1ccccc1-c1nc(C#N)c(N2CCN(c3ccccc3)CC2)o1	-8.5	10.6	0.3	105.8	2.0	0.3
CCOC(=O)c1[nH]ncc1CN1CCN(Cc2ccccc2)C(CCO)C1 (stereo unspecified)	12.5	4.4	-0.1	101.5	5.9	0.4
COc1ccc(C(=O)COc2nc(C)cc(C)c2C#N)cc1	-7.9	47.2*	-0.2	77.5	7.5	-0.9
Cc1cc(C)cc(OCC(=O)OC(C)C(=O)Nc2ccc(Cl)cn2)c1 (stereo unspecified)	-0.7	0.8	.	.	3.6	.
NC(=S)N/N=C/c1c[nH]c2ccc(OCc3ccccc3)cc12	28.1	70.9*	.	.	3.0	.
CCn1cc(C(=O)N[C@@H](CCSC)C(=O)NCCCn2ccnc2)c(=O)c2cc3c(cc21)OCO3	-2.3	5.4	.	.	-5.9	.
COc1ccccc1OCC(=O)Nc1ccncc1	8.5	3.7	.	.	3.1	.
Cc1ccc(C(=O)Nc2cc([N+](=O)[O-])ccc2C)cc1	-15.3	16.3	0.5	108.5	16.2	-0.4
COc1ccc(S(=O)(=O)N(C)C[C@H]2Oc3ccc(NC(=O)c4ccncc4)cc3C(=O)N([C@H](C)CO)C[C@@H]2C)cc1	.	-1.7	.	.	.	.
CCCNc1c(NS(=O)(=O)c2ccc3c(c2)CCCC3)c(=O)oc2ccccc12	-3.9	-0.5	.	.	5.9	.
